In data set [1] the test system is CHO. The data set is described as follows: Cytotoxicity against PAT active CHO cells after 48 hrs. The format is cell-based. The settings on record: Cricetulus griseus. Summed up:
(§1)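 CHO and CHO-MG grown in RPMI with 10% FCS, glutamine, penicillin/streptomycin and 2 mM aminoguanidine; CHO-MG medium also has L-proline (2 µg/mL); 37 °C, 5% CO2. Cells plated at 1 × 10⁴ cells/mL and drug added after overnight incubation. After 48 h exposure, growth read as MTT formazan absorbance at 540 nm. IC50 is the concentration giving 50% reduction in relative growth; ratio is CHO-MG IC50 over CHO IC50.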

In data set [2] the test system is L1210. Description: Cytotoxicity against mouse L1210 cells after 48 hrs. It counts as functional, cell-based. Conditions: L1210, 48 h. The method, boiled down: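 L1210 cells in early to mid log phase, viability checked by trypan blue, grown in RPMI with 10% FCS, glutamine, antibiotics and 2 mM aminoguanidine at 37 °C, 5% CO2. Seeded at 6 × 10⁴ cells/mL with drug added at seeding. After 48 h exposure, growth read as MTT formazan at 540 nm. IC50 is the concentration reducing relative growth by 50%.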

In data set [3] the test system is polyamine transporter (PAT). The data set is described as follows: Ratio of IC50 for PAT deficient CHO-MG cells to IC50 for PAT active CHO cells. It counts as cell-based, Cricetulus griseus. Conditions: chinese hamster, PAT-deficient CHO-MG cells and PAT-active CHO cells; read-out: Ratio IC50. The method, boiled down: as §1
A short description of data set [4]: Inhibition of [3H]spermidine uptake at PAT in mouse L1210 cells. It counts as cell-based.
Data set [5] concerns L1210. The data set is described as follows: Cytotoxicity against mouse L1210 cells after 24 hrs in presence of spermidine. It counts as functional, cell-based. The settings on record: L1210, 24 h.
In data set [6] the test system is CHO-MG. Description: Cytotoxicity against PAT deficient CHO-MG cells after 48 hrs. The format is cell-based. The settings on record: Cricetulus griseus. The method, boiled down:
as §1

For data set [7], the system named is FL5.12. Description: Induction of apoptosis in 2 ng/ml IL3-induced mouse FL5.12A cells at 10 uM in presence of spermidine. The format is functional. Summed up:
(§2)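 FL5.12A cells held 24 h at 2, 0.1 or 0 ng/mL IL-3 (5 × 10⁶ cells/well), then treated with compound overnight with or without spermidine (100 µM). Apoptosis read as % annexin-V-FITC-positive cells by flow cytometry; run in duplicate.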

Data set [8] concerns L1210. The data set is described as follows: Cytotoxicity against mouse L1210 cells after 24 hrs in presence of 100 uM spermidine. The settings on record: L1210, 24 h. It counts as functional, cell-based.
The test system of data set [9] is FL5.12. The data set is described as follows: Induction of apoptosis in 0.1 ng/ml IL3-induced mouse FL5.12A cells at 10 uM in presence of spermidine. The format is functional. The method, boiled down: as §2
Data set [10] deals with L1210. The data set is described as follows: Cytotoxicity against mouse L1210 cells in presence of ODC inhibitor difluoromethylornithine. It counts as functional, cell-based.
Data set [11] relates to FL5.12. The data set is described as follows: Induction of apoptosis in mouse FL5.12A cells at 10 uM. It counts as functional. Summed up:
(§3)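 FL5.12A pro-B cells in RPMI1640 with 10% heat-inactivated FCS, antibiotics and IL-3 (2, 0.1 or 0 ng/mL) at 37 °C, 5% CO2. Preincubated 24 h at 5 × 10⁶ cells/well, then given 10 µM compound with aminoguanidine for 24 h. Result is % annexin-positive cells; run in triplicate.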

The test system of data set [12] is FL5.12. The data set is described as follows: Induction of apoptosis in 0.1 ng/ml IL3-induced mouse FL5.12A cells at 10 uM. The format is functional. Summed up: as §3
The test system of data set [13] is FL5.12. The data set is described as follows: Induction of apoptosis in mouse FL5.12A cells at 10 uM in presence of spermidine. It counts as functional. The method, boiled down: as §2
Data set [14] relates to FL5.12. Description: Induction of apoptosis in 2 ng/ml IL3-induced mouse FL5.12A cells at 10 uM. The format is functional. Summed up: as §3
A short description of data set [15]: Induction of apoptosis in 2 ng/ml IL3-induced mouse FL5.12A cells at 10 uM after DMSO shock. It counts as functional. Summed up: (§4)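 FL5.12A pro-B cells in RPMI1640 with 10% heat-inactivated FCS and 1 mM aminoguanidine, 37 °C, 5% CO2. Preincubated 24 h with IL-3 at the stated level (5 × 10⁶ cells/well), then dosed overnight without spermidine. Washed, shocked 2 min in 10% DMSO, washed twice with Hank's, and held 2 h at 37 °C.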

The subject of data set [16] is FL5.12. The data set is described as follows: Induction of apoptosis in mouse FL5.12A cells at 10 uM after DMSO shock. It counts as functional. Summed up:
(§5)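 FL5.12A cells held 24 h at 2, 0.1 or 0 ng/mL IL-3 (5 × 10⁶ cells/well), treated overnight with or without spermidine (100 µM), then washed and exposed to 10% DMSO for 2 min. Washed twice in Hank's medium and incubated 2 h at 37 °C. Apoptosis read as % annexin-V-FITC-positive cells; run in duplicate.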

Data set [17] in a line: Induction of apoptosis in 0.1 ng/ml IL3-induced mouse FL5.12A cells treated after DMSO shock at 10 uM in presence of spermidine. The format is functional. The method, boiled down:
(§6)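 FL5.12A pro-B cells in RPMI1640 with 10% heat-inactivated FCS and 1 mM aminoguanidine, 37 °C, 5% CO2. Preincubated 24 h at the stated IL-3 level (5 × 10⁶ cells/well), then dosed overnight with spermidine 100 µM. Washed, shocked 2 min in 10% DMSO, washed twice in Hank's, and held 2 h at 37 °C.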

Data set [18] in a line: Induction of apoptosis in 2 ng/ml IL3-induced mouse FL5.12A cells treated after DMSO shock at 10 uM in presence of spermidine. It counts as functional. The method, boiled down:
as §6

In data set [19] the test system is FL5.12. Description: Induction of apoptosis in mouse FL5.12A cells treated after DMSO shock at 10 uM in presence of spermidine. The format is functional. The method, boiled down: as §5
Data set [20] can be described thus: Induction of apoptosis in 0.1 ng/ml IL3-induced mouse FL5.12A cells at 10 uM after DMSO shock. It counts as functional. The method, boiled down:
as §4

Data set [21] is described as follows: Chemical stability in phosphate buffer assessed as degraded compound after 48 hrs. Conditions: read-out: Activity. The format is physicochemical. Summed up:
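NMR in phosphate buffer, pD 7.4, in D2O; sample held 48 h at 37 °C, then the fraction of conjugate degraded was read.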

The IC50 is the midpoint of a concentration-inhibition curve. What is called Ki is a dissociation constant, usually derived from enzyme kinetics or from competition with a known ligand. A higher Ki goes with lower affinity. Take `NCCCCNCCCNCc1ccc(N(CCCl)CCCl)cc1`: the IC50 in [1] is more than 100 µM; in data set [2], 6.53 µM; in [5], 7.83 µM; in [6] it was more than 100 µM. The selectivity ratio in [3] worked out at 1. Besides, the Ki in data set [4] is 2.66 µM.

Turning to `Cl.Cl.NCCCCNCc1c2ccccc2cc2ccccc12`, the results for the IC50 in [1], in data set [8] and in data set [10] were 7.7 µM, 6.96 µM and 9.78 µM, respectively. Moreover, the selectivity ratio in data set [3] was determined as 1. Also, the Activity in data set [7] is on record as 47.28%; in [9], 35.59%; in data set [11], more than 95%; in [12], more than 95%; in data set [13], 35.32%; in [14], more than 95%. The Ki in [4] was determined as 32.2 µM.

For `Cl.NCCCCNCCCCNCc1c2ccccc2cc2ccccc12`, in data set [3], the selectivity ratio worked out at 148. The Activity in data set [7] was 37.3%; in data set [9], 33.87%; in data set [11], more than 95%; in [12], 80.41%; in data set [13] it was 46.2%; in data set [14], 67.71%. The Ki in data set [4] was 1.8 µM. Besides, the IC50 in [10] was 0.09 µM; in data set [5], 0.83 µM.

In the case of `NCCCCNCCCCNCc1ccc(CNCCCCNCCCCN)cc1`, the IC50 in [1] was 0.074 µM; in data set [2], 0.16 µM; in data set [10], 0.36 µM; in data set [5], 6.89 µM; in [6] it was 50.2 µM. The selectivity ratio in [3] was found to be 677. In [4], the affinity, expressed as Ki, was 0.52 µM.

Take `NCCCCNCCCN` [SPERMIDINE]: the figures for the Activity in data set [11], in data set [12] and in data set [14] were 58.16%, 6.07% and 5.52%, respectively.

Turning to `O=C(O)CCCc1ccc(N(CCCl)CCCl)cc1` [CHLORAMBUCIL], the IC50 came out at 84.5 µM in data set [1], 14.1 µM in data set [2] and 111 µM in [6]. Further, the selectivity ratio in data set [3] came out at 1.32. The compound further displayed a Ki in data set [4] of more than 150 µM.

On to `NCCCCNCCCCNCc1cccc2ccccc12`, for which the values for the IC50 in data set [1] and in data set [10] were 0.6 µM and 0.43 µM, respectively. Moreover, the selectivity ratio in data set [3] was more than 164. Further, the Ki in data set [4] was found to be 3.8 µM.

Take `NCCCCNCCCCNCc1ccccc1`: the IC50 in [2] was 36.3 µM; in data set [6], more than 1000 µM. The same compound had a Ki in data set [4] of 4.5 µM.

As for `NCCCCNCCCCNCc1ccc(CNCCCCNCCCCN)c2ccccc12`, the IC50 in data set [1] was 0.12 µM; in data set [2], 0.25 µM; in [5], 6.42 µM; in data set [6], more than 100 µM. Moreover, in data set [3], the selectivity ratio is more than 833. The same compound yielded a Ki in [4] of 0.17 µM.

For `Cl.NCCCCNCCCCNCc1c2ccccc2c(CNCCCCNCCCCN)c2ccccc12`, the Activity in [15] stood at 44.7%; in [16] it was 67.53%; in data set [17], 10.2%; in data set [18], 12.9%; in data set [19] it was 16.69%; in data set [20], 56.7%. Also, the results for the Activity in data set [11], in data set [12] and in data set [14] were 8.64%, 6.07% and 5.56%, respectively. Also, the IC50 in data set [1] is 0.045 µM; in data set [2], 0.78 µM; in data set [10], 0.22 µM; in [5], 5.52 µM; in data set [6], more than 100 µM. In addition, the selectivity ratio in [3] was more than 2220. Besides, in data set [4], the affinity corresponds to a Ki of 0.39 µM.

Turning to `N=C(N)NN` [PIMAGEDINE], the Activity is 79.69% in data set [11], 3.72% in data set [12] and 5.17% in data set [14].

Take `NCCCCNCCCCNCc1ccc(N(CCCl)CCCl)cc1`: the degraded at 48 h in data set [21] stood at 89%. The IC50 is more than 100 µM in [1], 35.4 µM in data set [2], 31.1 µM in data set [5] and more than 100 µM in data set [6]. Also, the selectivity ratio in data set [3] came to 1. In [4], the affinity, expressed as Ki, was 5.97 µM.

On to `NCCCNCCCCNCc1ccc(N(CCCl)CCCl)cc1`, for which the IC50 in data set [1] is more than 100 µM; in data set [2], 8.14 µM; in data set [5], 8.13 µM; in data set [6], more than 100 µM. In addition, the selectivity ratio in data set [3] turned out to be 1. The Ki in data set [4] stood at 12.4 µM.

Values taken from ChEMBL document CHEMBL1141574, “A comparison of chloroambucil- and xylene-containing polyamines leads to improved ligands for accessing the polyamine transport system” (J Med Chem, 2008).
